An excerpt weighted towards active compounds, which were near 1.3% of everything screened.
CRFBP-R2 block: antagonists of CRF-BP/CRF-R2 complex, primary screen, cell-based, HEK293, calcium dye fluorescence, uHTS. inhibition, % at 11.8 µM. 350,000 compounds, 0.59% hits. CRF-induced calcium fluorescence;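 active means inhibition of the ligand-induced calcium signal above about 50% at the single tested concentration, limit read from the data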
DDE Tn7 FP inh: inhibitors of Tn7 peptide binding to fibrin DD(E), primary screen, biochemical, fluorescence polarization, human fibrin, Tn7 probe; FP displacement of FITC-Tn7 peptide from fibrin DD(E); 0% = median of compound wells per plate; inhibition, % at 8.3 µM; 370,000 compounds, 0.13% hits; AID 720508, 2013;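 active means inhibition above the mean of compounds falling within the control limits plus 3 SD of them, cut at about 14% in these data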;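 further: 0% = plate median of compound wells and 100% = 10 µM Aha-Tn7 peptide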
Target sequence (P02675 whole entry, looked up): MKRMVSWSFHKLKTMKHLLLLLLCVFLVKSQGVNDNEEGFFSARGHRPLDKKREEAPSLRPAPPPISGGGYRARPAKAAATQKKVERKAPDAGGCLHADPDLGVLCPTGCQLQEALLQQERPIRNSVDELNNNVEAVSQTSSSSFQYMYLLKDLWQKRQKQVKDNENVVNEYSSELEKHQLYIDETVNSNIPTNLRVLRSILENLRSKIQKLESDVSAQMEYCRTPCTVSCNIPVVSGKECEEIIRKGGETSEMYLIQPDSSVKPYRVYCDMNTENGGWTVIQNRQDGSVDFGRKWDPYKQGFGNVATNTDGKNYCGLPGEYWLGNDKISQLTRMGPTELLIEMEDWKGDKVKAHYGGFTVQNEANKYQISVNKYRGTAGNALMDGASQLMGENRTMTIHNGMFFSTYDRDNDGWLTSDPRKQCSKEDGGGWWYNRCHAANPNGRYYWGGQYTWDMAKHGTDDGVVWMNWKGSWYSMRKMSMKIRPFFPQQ
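Also added: labelled Tn7 tracer, 0.1 µM; Assay system: human fibrin DD(E) protein; Amount: 2 µM fibrin DD(E); Schedule: 10 min compound pre-incubation, 3 h probe incubation at room temperature; Repeats: one replicate per compound; Read-out basis: percent inhibition; Measured by: fluorescence polarization of the labelled Tn7 tracer.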
CRFBP-R2 agonist: agonists of CRF-BP/CRF-R2 complex, primary screen, cell-based, HEK293, calcium dye fluorescence, uHTS. CRF-binding protein / CRF receptor 2 complex (human). calcium dye fluorescence (FLIPR); percent of saturating CRF peptide response. activation, % at 13.2 µM. 350,000 compounds, 0.46% hits. AID 588473, 2011;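 active means activation of at least 50%, plus an integration ratio under a set limit after plate pattern correction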;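 further: plate controls were neutral control wells without compound for no effect and CRF at EC100 for full effect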
DDE Tn6 FP inh: inhibitors of Tn6 peptide binding to fibrin DD(E), primary screen, biochemical, fluorescence polarization, human fibrin, Tn6 probe | 370,000 compounds, 0.21% hits | inhibition, % at 8.3 µM | Fibrin DD(E) TRITC-Tn6 fluorescence polarization displacement | Fibrinogen beta chain (Homo sapiens), P02675 | AID 720509, 2013;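 active means inhibition above a per-campaign cutoff: mean of compounds within control limits plus 3 SD, cut at about 15% in these data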;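 further: 0% = median of all compound wells on the plate and 100% = blocking peptide control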
* marks the source's active call; other numbers are inactive results.

For O=C(NNC(=O)c1ccccc1C(=O)O)c1ccc(O)cc1 the results were CRFBP-R2 block 58*, DDE Tn7 FP inh 2, CRFBP-R2 agonist -2 and DDE Tn6 FP inh 0.
For Cn1c(-c2c(N)n(-c3ccccc3)c3nc4ccccc4nc23)nc2ccccc21 the results were CRFBP-R2 block -200, DDE Tn7 FP inh -7, CRFBP-R2 agonist 86* and DDE Tn6 FP inh -3.
O=C(NNC(=S)NC(=O)c1cccc([N+](=O)[O-])c1)c1ccc(O)cc1 was read as CRFBP-R2 block 0, DDE Tn7 FP inh -8, CRFBP-R2 agonist 0 and DDE Tn6 FP inh 3.
Screening CC(=O)Nc1ccc(S(=O)(=O)N2CCN(c3nnnn3-c3ccccc3)CC2)cc1 returned CRFBP-R2 block 102*, DDE Tn7 FP inh 0, CRFBP-R2 agonist 0 and DDE Tn6 FP inh 5.
For CC(C)N(C(N)=NC(=O)OCc1ccccc1)C(C)C the results were DDE Tn7 FP inh 6 and DDE Tn6 FP inh -1.
Screening CCCCOCCCNC(=O)C[C@H]1C[C@@]2(C(=O)OC)C(=C[C@H](C(C)C)O[C@@H]2C2CC2)N(Cc2ccc3c(c2)OCO3)C1=O returned DDE Tn7 FP inh -4 and DDE Tn6 FP inh 2.
For COc1ccc2c(COC(=O)CNS(=O)(=O)c3ccccc3)cc(=O)oc2c1 the results were CRFBP-R2 block 1, DDE Tn7 FP inh -7, CRFBP-R2 agonist 0 and DDE Tn6 FP inh 3.
CN(C)c1cccc(C(=O)OCC(=O)Nc2ccccc2Sc2ccccc2)c1 was read as CRFBP-R2 block 62*, DDE Tn7 FP inh -4, CRFBP-R2 agonist 1 and DDE Tn6 FP inh 3.
Screening COc1ccc(OC)c(-c2c3cc(O)c(=O)cc-3oc3cc(O)c(O)cc23)c1 returned CRFBP-R2 block -71 and CRFBP-R2 agonist 145*.
Cc1ccccc1CN1CCN(C(=O)[C@H]2O[C@@H](n3cnc(C(N)=O)n3)[C@H](O)[C@@H]2O)CC1 was read as DDE Tn7 FP inh -4 and DDE Tn6 FP inh 3.
Screening CC(=O)Nc1ccc(CN2CCCC(CO)(Cc3cccc(Cl)c3)C2)cc1 (stereo not given) returned CRFBP-R2 block -41, DDE Tn7 FP inh -2, CRFBP-R2 agonist 56* and DDE Tn6 FP inh -1.
Screening NS(=O)(=O)c1ccc(NC=C2C(=O)OC3(CCCCC3)OC2=O)cc1 returned CRFBP-R2 block 5, DDE Tn7 FP inh 1, CRFBP-R2 agonist -2 and DDE Tn6 FP inh 4.
`O=C(O)C1=CCCNC1` gave CRFBP-R2 block 57*, DDE Tn7 FP inh 0, CRFBP-R2 agonist -1 and DDE Tn6 FP inh 0.
`C=CCN1C[C@@H](COCc2ccccc2)Oc2cccc(F)c2S1(=O)=O` gave DDE Tn7 FP inh 7 and DDE Tn6 FP inh 8.
`CC(C)(C)NC(=O)C(c1ccc(O)cc1)N(Cc1ccc2c(c1)OCO2)C(=O)CCl` (stereo not given) gave CRFBP-R2 block 80*, DDE Tn7 FP inh 2, CRFBP-R2 agonist -1 and DDE Tn6 FP inh 4.
Screening O=C(CCNC(=O)OCC1c2ccccc2-c2ccccc21)NOCc1ccccc1 returned CRFBP-R2 block 1, DDE Tn7 FP inh 7, CRFBP-R2 agonist -3 and DDE Tn6 FP inh -1.
`CCOc1cc(/C=N/NC(=O)c2ccc(CN3CCOCC3)cc2)ccc1OC` gave CRFBP-R2 block 11, DDE Tn7 FP inh -4, CRFBP-R2 agonist -1 and DDE Tn6 FP inh 1.
CN1C(=O)c2cc(NS(C)(=O)=O)ccc2OC[C@H]2O[C@@H](CC(=O)NCc3ccc(-c4ccccc4)cc3)CC[C@@H]21 was read as DDE Tn7 FP inh -4 and DDE Tn6 FP inh 0.
For Cc1nn(-c2ccccc2)c2sc(C(=O)N3CCC4(CC3)OCCO4)cc12 the results were DDE Tn7 FP inh 8 and DDE Tn6 FP inh -2.
Screening COC(=O)[C@H](C(C)C)N1Cc2nnn(Cc3ccccc3)c2-c2ccccc2S1(=O)=O returned DDE Tn7 FP inh -7 and DDE Tn6 FP inh 12.
Screening COc1ccc(/C=C\C(=O)O[C@@H]2C(O)C(O[C@@H]3OC(C)[C@H](O[C@@H]4OCC(O[C@H]5O[C@H](CO)[C@@H](O)C(O)C5O)C(O)C4O)C(O)C3O)[C@H](OC(=O)[C@]34CCC(C)(C)C[C@@H]3C3=CCC5[C@@]6(C)CC(O)C(O[C@@H]7OC(CO)C(O)[C@H](O)[C@H]7O)[C@@](C)(C(=O)O)C6CC[C@@]5(C)[C@]3(CO)CC4)O[C@H]2C)cc1 (stereo not given in full) returned CRFBP-R2 block -49 and CRFBP-R2 agonist 132*.
Screening C/C=C(/C)C(=O)OC1CC(C)(C)C[C@H]2C3=CC[C@@H]4[C@@]5(C)CCC(O[C@@H]6O[C@@H](C(=O)O)[C@@H](O)C(O[C@@H]7OC[C@H](O)[C@@H](O)[C@@H]7O[C@@H]7OC(CO)C(O)[C@@H](O)[C@@H]7O)C6O[C@@H]6OC(CO)C(O)C(O)C6O)[C@@](C)(CO)[C@@H]5CC[C@]4(C)[C@]3(C)CC(O)[C@@]12CO (stereo not given in full) returned CRFBP-R2 block -40 and CRFBP-R2 agonist 112*.
Screening N=C1/C(=C/c2cccs2)C(=O)N=C2SN=C(SCc3ccccc3)N12 returned CRFBP-R2 block 102*, DDE Tn7 FP inh -7, CRFBP-R2 agonist 15 and DDE Tn6 FP inh -5.
Screening C#CCOCCOCCOCCNc1nc(N2CCN(C(=O)CCCCCCCCCCNC(=O)[C@@H](CCC(=O)O)n3cc(CCCCCN)nn3)CC2)nc(N2CCN(C(=O)CCCCCCCCCCNC(=O)[C@H](CCCCN)n3cc(C[C@@H](C)CC)nn3)CC2)n1 returned CRFBP-R2 block -189 and CRFBP-R2 agonist 149*.
Screening O=C1c2ccccc2OC2(C=Cc3ccccc3O2)N1Cc1ccccc1 (stereo not given) returned CRFBP-R2 block 56*, DDE Tn7 FP inh 1, CRFBP-R2 agonist -1 and DDE Tn6 FP inh 2.
For COc1ccc(OC)c(S(=O)(=O)N2CCCC(C(=O)N3CCN(Cc4ccccc4)CC3)C2)c1 (stereo not given) the results were DDE Tn7 FP inh 2 and DDE Tn6 FP inh -4.
`Cc1cccc(NC(=O)Nc2nc3ncccn3c2-c2ccccc2)c1` gave DDE Tn7 FP inh -5 and DDE Tn6 FP inh -4.
Screening CC(=O)NC(Cc1cccc(F)c1)C(=O)NC1CCN(C(=O)c2cccc(C)c2)CC1 (stereo not given) returned CRFBP-R2 block 9, DDE Tn7 FP inh 9, CRFBP-R2 agonist 0 and DDE Tn6 FP inh 9.
COC(=O)CSC1=C(C#N)C(c2ccc(Cl)cc2)C(C(=O)OC)C(=O)N1 (stereo not given) was read as CRFBP-R2 block 58*, DDE Tn7 FP inh -14, CRFBP-R2 agonist -1 and DDE Tn6 FP inh -3.
Cc1sc(NC(=O)C2CCCCC2C(=O)O)c(C(N)=O)c1-c1ccc(C(C)(C)C)cc1 (stereo not given) was read as CRFBP-R2 block 31, DDE Tn7 FP inh 0, CRFBP-R2 agonist 104* and DDE Tn6 FP inh -1.
`CCOc1ccccc1NC(=O)COC(=O)C1COc2ccccc2O1` (stereo not given) gave CRFBP-R2 block 95*, DDE Tn7 FP inh 2, CRFBP-R2 agonist 0 and DDE Tn6 FP inh 5.
`C=CCN(C)CC#CCCCCl` gave DDE Tn7 FP inh -1 and DDE Tn6 FP inh 2.
`COC(=O)[C@]12C[C@H](CC(=O)NCCc3ccccc3OC)C(=O)N(CCC3=CCCCC3)C1=C[C@H](C(C)(C)C)O[C@@H]2C` gave DDE Tn7 FP inh 4 and DDE Tn6 FP inh 8.
Screening O=C1N(CCCO)CCC12CCC(c1ccccc1)CC2 (stereo not given) returned DDE Tn7 FP inh 2 and DDE Tn6 FP inh 6.
`O=C1N/C(=C/c2ccc(N3CCOCC3)o2)C(=O)N1c1cccc(Cl)c1` gave CRFBP-R2 block 70*, DDE Tn7 FP inh 3, CRFBP-R2 agonist 8 and DDE Tn6 FP inh -1.
For CC1=CC2=NC(=O)/C(=C/c3cccs3)C(=N)N2O1 the results were CRFBP-R2 block 3, DDE Tn7 FP inh 3, CRFBP-R2 agonist -1 and DDE Tn6 FP inh 1.

Source: PubChem (several laboratories)
